Assay outcomes deposited in PubChem by several laboratories.
Sampled rows, rich in hits. Any-hit rate of the full collection: about 4.1%.
hERG protect: hERG rescue from dofetilide block, primary screen, cell-based, CHO-hERG, FluxOR thallium flux, dofetilide IC70; AID 1511, 2009; Voltage-gated inwardly rectifying potassium channel KCNH2 (Homo sapiens), Q12809; dofetilide IC70 present; actives 0.51% (n = 310,000); activation (rescue from dofetilide block), less the hit threshold, % at 10 µM;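 active = activation above the mean of controls blocked by dofetilide plus 5 SD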;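 also: thallium influx through hERG after potassium depolarization seen as dye fluorescence rise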
KCNQ1 pot: potentiators or activators of KCNQ1 channel, primary screen, cell-based, thallium flux, high-throughput | CHO-K1 KCNQ1, thallium flux FluxOR fluorescence; active compounds read high | B-score at 10 µM | Potassium voltage-gated channel subfamily KQT member 1 (Homo sapiens), P51787 | actives 0.35% (n = 310,000) | AID 2648, 2010;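 active = fluorescence ratio B-score, a plate-corrected score, at least three library SD, with initial intensity B-score within 5 SD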
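System: Stable KCNQ1 CHO-K1 line | Incubation: 90 min dye loading and 20 min compound exposure, both at room temperature | Measure: Ratio B score | Medium: Assay buffer for compound exposure, DMSO matched across wells | Compound dosing: Single-concentration screen | Probe or stimulus: K+/Tl+ depolarizing stimulus | Measured by: Kinetic FluxOR fluorescence, 10 s baseline plus 110 s post-stimulus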
KCNK9 inh: KCNK9 potassium channel inhibitors, primary screen, HEK293 cells, thallium flux; Potassium channel subfamily K member 9 (Homo sapiens), Q9NPC2; FluxOR thallium flux fluorescence; active compounds read low; B-score at 10 µM; actives 1.2% (n = 310,000); AID 488922, 2010;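 active = ratio B-score over 3 SD below the library mean, with starting fluorescence within 5 SD of its mean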;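 also: negative B-score means less thallium flux so channel inhibition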
Cl transport mod: KCC2 cotransporter modulators, thallium flux, primary screen, cell-based, HEK293 KCC2, FluoZin-2 fluorescence, MLSMR. KCC2 cells, thallium flux FluoZin-2 fluorescence. B-score of Tl+ flux slope (higher = more flux/activation; lower = inhibition) at 10 µM. actives 2.2% (n = 190,000). AID 1456, 2008;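 active = thallium flux slope and its plate-corrected score both differing from the plate sample mean at a set confidence after two filtering rounds, in either direction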;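 also: slope of fluorescence scaled to starting intensity during 10 to 20 s after thallium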
Target sequence (Q9H2X9 whole entry, looked up): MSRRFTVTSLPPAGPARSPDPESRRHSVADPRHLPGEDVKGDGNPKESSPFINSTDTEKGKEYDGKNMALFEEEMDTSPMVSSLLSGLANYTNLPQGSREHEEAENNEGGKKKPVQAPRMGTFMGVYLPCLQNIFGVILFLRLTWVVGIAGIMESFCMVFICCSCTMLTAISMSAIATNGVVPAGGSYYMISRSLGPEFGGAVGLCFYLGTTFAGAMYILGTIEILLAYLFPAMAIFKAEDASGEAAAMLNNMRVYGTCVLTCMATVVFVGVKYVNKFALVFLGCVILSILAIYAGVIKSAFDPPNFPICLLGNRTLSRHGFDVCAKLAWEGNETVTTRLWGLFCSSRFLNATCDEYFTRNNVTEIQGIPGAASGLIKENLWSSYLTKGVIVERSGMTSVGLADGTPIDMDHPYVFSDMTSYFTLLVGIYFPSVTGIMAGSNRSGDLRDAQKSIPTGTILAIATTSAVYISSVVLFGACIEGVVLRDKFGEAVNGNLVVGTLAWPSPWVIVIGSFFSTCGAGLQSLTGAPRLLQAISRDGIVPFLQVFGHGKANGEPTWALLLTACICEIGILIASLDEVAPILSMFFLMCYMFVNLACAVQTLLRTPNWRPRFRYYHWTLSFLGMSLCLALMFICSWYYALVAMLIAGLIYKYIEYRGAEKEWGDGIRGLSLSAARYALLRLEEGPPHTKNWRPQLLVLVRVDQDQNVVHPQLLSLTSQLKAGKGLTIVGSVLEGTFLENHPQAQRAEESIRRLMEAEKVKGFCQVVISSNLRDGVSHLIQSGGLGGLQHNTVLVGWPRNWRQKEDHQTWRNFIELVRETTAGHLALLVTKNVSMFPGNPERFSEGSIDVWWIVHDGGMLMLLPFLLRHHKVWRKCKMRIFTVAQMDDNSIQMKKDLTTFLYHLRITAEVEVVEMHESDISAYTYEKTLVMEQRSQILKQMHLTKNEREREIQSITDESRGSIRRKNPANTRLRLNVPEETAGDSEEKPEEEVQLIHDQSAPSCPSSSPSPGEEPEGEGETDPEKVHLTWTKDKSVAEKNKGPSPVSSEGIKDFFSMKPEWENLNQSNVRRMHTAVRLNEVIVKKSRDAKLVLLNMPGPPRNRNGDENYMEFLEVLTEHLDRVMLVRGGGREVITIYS
KCNQ1 block: inhibitors of human KCNQ1 channel, primary screen, cell-based, thallium flux, high-throughput; Potassium voltage-gated channel subfamily KQT member 1 (Homo sapiens), P51787; CHO-K1 KCNQ1, FluxOR thallium flux fluorescence; active compounds read high; B-score at 10 µM; actives 1.3% (n = 310,000);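 active = compounds whose thallium flux B-score, printed positive for inhibition, exceeds three library SD while starting fluorescence stays within three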;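 also: channel opened by potassium depolarization with thallium stimulus after 20 min compound exposure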
KCNK3 inh: human KCNK3 channel inhibitors, primary screen, CHO cells, FluxOR thallium flux, B-score; Potassium channel subfamily K member 3 (Homo sapiens), O14649; FluxOR fluorescence; active compounds read low; B-score at 10 µM; actives 0.84% (n = 340,000);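 active = B-score under library mean minus 4 SD, starting fluorescence ratio at most library mean plus 5 SD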;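 also: more negative B-score means stronger inhibition of thallium flux through KCNK3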
* hit, by the source's call; i = inactive; . = no result given.

SMILES	hERG protect	KCNQ1 pot	KCNK9 inh	Cl transport mod	KCNQ1 block	KCNK3 inh
COc1cc(CNCCc2ccccc2)cc(Cl)c1OCc1ccccc1	-25.9	i	i	1.32	7*	i
CCOc1ccc(CCNC(=O)c2cccc(-n3cnnn3)c2)cc1OCC	.	.	.	.	.	i
Cc1ccc(NC(=O)c2c([N+](=O)[O-])c(C(C)(C)C)nn2C)cc1	23.5*	i	i	-2.98	i	i
Oc1[nH]c2ccccc2c1N=Nc1nc2ccccc2s1	-8.0	i	i	6.05*	i	i
CCOC(=O)C1CCN(C(=O)c2cc(COc3ccc(OC)c4ccccc34)on2)CC1	-9.2	i	i	.	i	i
Cc1cc(Cn2nc(C(=O)NCc3cccc(C(F)(F)F)c3)cc2-c2ccccc2)on1	.	.	.	.	.	-9.68*
Cc1cccc(C)c1OCC1CNC(=O)O1 (stereo not given)	6.5*	i	i	.	i	i
COc1ccc(C(C)=O)cc1CSc1nc2ccccc2c(=O)n1-c1cccc(C)c1	-7.9	i	i	-1.36	i	i
Cc1ncc(CN2CCC(C(=O)Nc3cccc(-c4cscn4)c3)CC2)cn1	-10.4	i	i	.	i	i
CCOC(=O)c1c(NC(=O)CSc2nnnn2C)sc(CC)c1C	-3.2	i	-6.8*	-1.19	i	i
Cc1cccc(OCCSCc2nc3ccccc3[nH]2)c1	-14.1	i	i	-0.11	i	i
COC(=O)C(c1ccccc1)C(C(=O)OC)c1ccccc1 (stereo not given)	-6.8	i	i	.	i	i
Cc1oc(/N=C/c2ccc(F)cc2)c(C#N)c1C	7.7*	i	i	.	i	i
COC(=O)c1ccnc(/C=N/O)c1	6.2*	i	i	0.0413	i	i
CCN(CC)c1ccc(/C=c2\sc3nc4ccccc4n3c2=O)c(O)c1	-36.1	i	i	i	9*	i
S=C(NCC1CCCO1)c1ccc(Br)cc1 (stereo not given)	-6.2	i	i	.	i	i
O=C(/C(=N\Nc1ccc(Br)cc1)Sc1nnnn1-c1ccccc1)c1ccccc1	-6.8	i	i	2.16	i	i
COC(=O)CCCC1=CC2=C(c3ccccc3)C(=O)C(C)(OC(=O)C3CCCC3)C(=O)C2=CN1Cc1ccc2c(c1)OCO2 (stereo not given)	-11.1	i	i	-1.71	i	i
C=CCOC(=O)c1cn(CC)c2nc(C)ccc2c1=O	-7.0	i	i	-0.541	i	i
CCN(C(=O)CSc1nc2ccccc2c(=O)n1-c1ccccc1F)C1CCS(=O)(=O)C1 (stereo not given)	.	.	.	.	.	-10.5*
COc1ccc(Br)cc1CSC(=N)N	-8.8	i	i	0.985	i	i
N#Cc1ccc(-c2ccc(OCC(=O)Nc3cccnc3)cc2)cc1	-1.9	i	i	.	i	i
COc1ccc(C(=O)CC(=O)C(=O)Nc2cccc(F)c2)cc1	-0.3	i	i	.	i	i
O=C(O)c1ccc(CN2C(=O)c3cccc4c([N+](=O)[O-])ccc(c34)C2=O)cc1	-7.8	i	i	.	10*	i
Oc1ccccc1CN1CCCC(N2CCN(c3cccc(C(F)(F)F)c3)CC2)C1 (stereo not given)	-13.2	i	i	.	i	i
SMILES	hERG protect	KCNQ1 pot	KCNK9 inh	Cl transport mod	KCNQ1 block	KCNK3 inh
CCOCCCNC(=O)CN1C(=O)NC(Cc2c[nH]c3ccccc23)C1=O (stereo not given)	-11.2	i	i	.	i	i
O=C1S/C(=C\c2ccc(O)c([N+](=O)[O-])c2)C(=O)N1Cc1cccc([N+](=O)[O-])c1	-8.8	i	i	.	11*	i
CCCc1c(C)nc(N2CCN(c3cccc(OC)c3)CC2)[nH]c1=O	5.9*	i	i	.	i	i
Cc1nc(NC(=O)CSc2nnnn2Cc2ccccc2)sc1C	5.0*	i	i	-3.16	i	i
COc1ccccc1N1CCN(C(=O)c2cc(=O)c3ccc(C)cc3o2)CC1	-0.2	i	i	.	i	i
COc1ccc(C(=O)/C(C#N)=N/Nc2cccc([N+](=O)[O-])c2)cc1	-16.2	i	i	-5.05*	i	i
Cc1c(C(=O)N2CCN(c3ccccn3)CC2)sc2ncnc(N3CCN(c4ccccc4)CC3)c12	-10.1	i	i	0.212	i	i
O=[N+]([O-])c1cccc(S(=O)(=O)NCC2CC3CCC2C3)c1 (stereo not given)	-5.2	i	i	.	i	i
COc1ccc(N2C3=C(CC4=C2CCCC4=O)C(=O)CCC3)cc1	-10.8	i	-6.63*	-0.846	i	i
Cc1ccc(-n2ncc3c2CCCC3NC(=O)c2csnn2)cc1C (stereo not given)	19.3*	i	i	.	i	i
COc1cc(-c2csc(CCn3nc(C)cc3C)n2)cc(OC)c1OC	-12.5	i	-6.75*	0.342	i	i
Cc1ccccc1NC(=O)c1nc(S(C)(=O)=O)ncc1Cl	-19.6	i	i	.	i	i
CCOC(=O)C(Cc1ccccc1)NC(=O)CCCC(=O)c1ccccc1 (stereo not given)	-16.3	i	i	.	8*	i
CCCN1CCN(C(=O)C(C)n2nc(C)c3sc4ccccc4c3c2=O)CC1 (stereo not given)	-7.9	i	i	.	i	i
Cc1cc(C)cc(C(=O)NCC(=O)N2CCN(C(c3ccccc3)c3ccccc3)CC2)c1	-17.5	i	i	.	6*	i
CC(=O)c1ccc(NC(=O)c2ccc3nc(-c4ccco4)c(-c4ccco4)nc3c2)cc1	-7.2	i	i	.	i	-11.3*
COC(CNC(=O)CN1CCN(Cc2ccccc2F)C1=O)OC	-4.5	i	i	.	i	i
c1ccc(Nc2ncnc3sc4c(c23)CCC4)cc1	5.2*	i	i	-0.723	i	i
CCOc1ccc(Cc2c(Cl)nc(SC)nc2N(C)C)cc1	-10.3	i	-7.57*	-1.07	i	i
Cc1ccc(NC(=S)NC(=O)c2cncc(Br)c2)cc1Cl	8.8*	i	i	.	i	i
CCOC(=O)C1=C(COC(=O)c2ccc([N+](=O)[O-])o2)NC(=O)NC1C (stereo not given)	.	.	.	.	.	i
COC(=O)c1ccc(Oc2nc(Nc3ccc(C)c(C)c3)nc(N(C)C)n2)cc1	-14.5	i	i	1.13	6*	i
O=C(NCc1ccccc1)c1onc(CSc2ccc(F)cc2)c1C(=O)NCCCN1CCOCC1	-15.1	14*	i	0.00638	i	i
